Only some compounds are listed: those with a hit (about 2.5% of all), similar ones and a draw of the others.
NPY Y2 blocker: NPY-Y2 (human) receptor antagonism; NPY-Y2 expressing cells, antagonist mode; inhibition, % at 2.7 µM; 140,000 compounds, 0.99% hits
Target sequence (P49146 whole entry, looked up): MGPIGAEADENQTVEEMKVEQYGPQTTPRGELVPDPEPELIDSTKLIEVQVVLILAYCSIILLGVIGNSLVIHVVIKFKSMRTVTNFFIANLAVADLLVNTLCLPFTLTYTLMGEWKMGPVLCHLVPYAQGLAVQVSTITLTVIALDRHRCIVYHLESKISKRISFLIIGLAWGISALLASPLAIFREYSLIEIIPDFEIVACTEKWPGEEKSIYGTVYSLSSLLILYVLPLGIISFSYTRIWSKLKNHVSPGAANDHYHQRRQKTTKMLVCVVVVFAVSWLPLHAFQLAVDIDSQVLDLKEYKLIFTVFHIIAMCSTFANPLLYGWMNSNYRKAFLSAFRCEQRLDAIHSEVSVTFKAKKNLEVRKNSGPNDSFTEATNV
Insulin prom inh: TRM-6 insulin promoter activity inhibition; inhibition, % at 2 µM; TRM-6 cells, insulin promoter-eGFP reporter, imaging; reporter expression induced with tamoxifen; 130,000 compounds, 0.9% hits; AID 1273;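 active = inhibition above the mean plus 3 SD, with well images judged a real hit on visual review, cut at about 60% in these data, passing the limit was not always enough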
NPY-Y1 PAM-ag: human NPY-Y1 potentiation or agonism, primary screen. activation, % at 3.6 µM. 220,000 compounds, 0.37% hits. NPY-Y1 expressing cells, potentiator/agonist activation; in the data active = activation above about 33%, passing the limit was not always enough;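 also: cells stimulated with NPY at EC10 then isoproterenol at EC100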
NPY2 pot ag: human NPY-Y2 potentiation or agonism, primary screen; cells expressing NPY-Y2, potentiator/agonist read-out; activation, % at 3.6 µM; 220,000 compounds, 0.45% hits; AID 1359; in the data active = activation above about 27%;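 also: cells stimulated with NPY near EC25 plus isoproterenol at EC100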
Ins promoter up: MIN6 insulin promoter up-regulation; MIN6 insulin promoter-GFP reporter, high-content imaging; active compounds read high; 190,000 compounds, 0.3% hits; z-score at 5 µM;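 active = z-score above 3 at 5 µM with at least 500 cells counted in the well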
NPY-Y1 antag: blocks the human neuropeptide Y Y1 receptor | 200,000 compounds, 1% hits | P25929 | HEK293-CNG Y1 cells, membrane potential fluorescence; NPY at EC95, then isoproterenol | inhibition, % at 3.6 µM;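 active = inhibition above the campaign mean inhibition of all tested compounds plus 3 SD, cut at about 20% in these data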
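Material: Y1- and CNG-channel-expressing HEK293 cells / Probe or stimulus: NPY 25 nM then isoproterenol 1 µM plus Ro 20-1724 25 µM / Doses: 3.6 µM single dose, DMSO 0.4% / Schedule: compound incubation 1 h at room temperature, readout 45 min post-stimulation / Signal: membrane potential fluorescence / Benchmarks: isoproterenol-only wells as full block versus NPY-plus-isoproterenol wells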
NPY1 antag conf: human NPY-Y1 antagonism, confirmation. HEK293-CNG NPY-Y1, membrane potential fluorescence, cAMP; NPY challenge against isoproterenol-raised cAMP. shares compounds with NPY-Y1 antag. AID 1254. inhibition, % at 3.6 µM. 1,200 compounds, 21% hits; in the data active = inhibition above about 20%
NPY-Y2 antag ct: counter-screen for NPY-Y1 antagonists: human NPY-Y2 antagonism | shares compounds with NPY-Y1 antag | HEK293 NPY-Y2 CNG membrane potential fluorescence; cells given NPY, then isoproterenol | inhibition, % at 3.6 µM | 1,200 compounds, 28% hits | AID 1255
Numbers stand for hits; n = inactive; u = inconclusive; x = no result shown. Rule as the data show it, unless noted: active = inhibition above about 17%; inactive = the rest.

SMILES | NPY Y2 blocker | Insulin prom inh | NPY-Y1 PAM-ag | NPY2 pot ag | Ins promoter up | NPY-Y1 antag | NPY1 antag conf | NPY-Y2 antag ct
Cc1cccc(C(=O)NCCNc2nc3cc(C)c(C)cc3cc2C)c1 | x | x | n | n | n | 45.0 | 29.5 | 33.1
CCCCCCCCc1nnc(NC(=O)c2ccco2)s1 | n | n | n | n | n | n | x | x
COc1ccc(Nc2nc3ccccc3s2)cc1 | x | x | n | n | n | n | x | x
C=CCN(C(=O)c1ccc(Cl)cc1)c1ccccc1C(=O)NCC(=O)O | x | x | n | n | n | x | x | x
O=C(NCc1cccs1)C1CC(c2ccc(Cl)c(Cl)c2)=NO1 (configuration not stated) | x | n | n | n | n | 24 | n | 29
Cc1ccccc1CN(C)C(C)C(=O)Nc1ccccc1F (configuration not stated) | x | x | n | n | n | 23 | n | n
Cc1cc(C#N)c(C)c(SCc2[nH]nc3c2C(c2ccccc2)C(C#N)=C(N)O3)n1 (configuration not stated) | n | n | n | n | x | 21.3 | 58.7 | 39.0
Cc1ccc(C(C)C)c(OCc2nn(CC(=O)c3ccc(OC(F)F)cc3)c3[n+]2CCCCC3)c1 | x | x | n | n | n | 31 | n | n
Cc1[nH]n(-c2ccccc2)c(=O)c1/C=N/O | n | n | n | n | n | 57.6 | n | n
Cc1c(Cl)cccc1NC(=S)N(Cc1cccnc1)Cc1ccccc1Cl | x | x | n | n | n | n | x | x
CCOc1ccc(-c2nc(C#N)c(NCc3ccc4c(c3)OCO4)o2)cc1 | n | x | n | n | n | n | x | x
COc1ccc(N(C)S(=O)(=O)c2cccc(C(=O)NC3CCCCC3C)c2)cc1 (configuration not stated) | x | n | n | n | n | 24 | n | n
O=C1N(Cc2cccc(Cl)c2)C[C@@H]2C[C@@H](c3ccc4nonc4c3)N3CCC[C@@]123 | x | n | n | n | n | 24 | n | n
CN(C)N1C(N)=C(C#N)C(c2ccccc2)C2=C1CCCC2=O (configuration not stated) | x | n | n | n | n | n | x | x
Cc1cc2cc(C)c(NCCNC(=O)c3ccccc3F)nc2cc1C | x | x | n | n | n | 31.9 | n | 29.4
O=C(Nc1nc2ccccc2s1)C1CC(=O)N(c2ccccc2)C1 (configuration not stated) | n | n | n | n | n | n | x | x
O=C(OCC(=O)N1CCCC1)c1ccccc1OCc1ccccc1 | n | n | n | n | x | n | x | x
CCOc1ccccc1NC(=O)C(NCC1(N2CCCCC2)CCCCC1)c1ccccc1 (configuration not stated) | x | n | n | n | n | 33.8 | 30.9 | 29.9
COc1ccc(C2=NOC(C(=O)NCc3ccccc3)C2)cc1 (configuration not stated) | n | n | n | n | n | 29 | n | 19
COc1ccccc1CN1C[C@@H]2C[C@@H](C3=Cc4cc(Cl)ccc4OC3)N3CCC[C@@]23C1=O | x | x | n | n | n | 24 | n | n
COc1ccccc1C1CN=NC12CCCc1ccccc1C2=O (configuration not stated) | n | x | n | n | n | n | x | x
COc1cccc(CC2(CO)CCCN(Cc3c(C)cc(C)cc3-n3cccn3)C2)c1 (configuration not stated) | x | x | n | n | n | 37.7 | 24.0 | 20.0
CCOC(=O)c1c(NC(=O)COC(=O)CCS(=O)(=O)c2ccc(C)cc2)sc(C)c1C | n | x | n | n | n | n | x | x
O=C1CCC/C(=N/Nc2ccc(Cl)cc2)C1 | x | n | n | n | n | n | x | x
CN(C)/C=C1\SC(=S)N(N2C(=O)C3C4C=CC(C4)C3C2=O)C1=O (configuration not stated) | x | x | n | n | n | n | x | x
SMILES | NPY Y2 blocker | Insulin prom inh | NPY-Y1 PAM-ag | NPY2 pot ag | Ins promoter up | NPY-Y1 antag | NPY1 antag conf | NPY-Y2 antag ct
COc1ccc(CN2C3CCCC2CC(NC(=O)Nc2cccc(C)c2)C3)cc1 (configuration not stated) | n | n | n | n | n | n | x | x
CN(C)c1nc(N)nc(CSc2nnnn2-c2ccccc2)n1 | n | n | n | n | x | n | x | x
O=C(NCCN1CCOCC1)c1cc(-c2ccco2)on1 | n | x | n | n | x | 21 | n | n
COc1ccccc1OCCOCCOc1c(C)cc(C)cc1Br | n | n | n | n | n | 24.3 | n | n
COc1cccc2c3c(c(C)nc12)CCN3c1ccccc1 | x | n | n | n | x | 23.5 | n | 21.2
CC/C(=N/NC(=O)CNc1ccc(Cl)cc1C)c1ccccc1 | x | n | n | n | n | n | x | x
Cn1c(=O)cc(SCC(=O)NCCCN2CCN(c3ccccc3F)CC2)c2ccccc21 | n | x | n | n | n | 20.5 | n | n
NNC(=O)Cn1nc2n(c1=O)-c1ccccc1SC2 | x | x | n | n | n | x | x | x
CN(C)c1ccc(NC(=O)CN2CCC(O)(c3ccccc3)CC2)cc1 | x | x | n | n | n | n | x | x
CC(C)(C)S(=O)(=O)c1cnc(N2CCCC2)nc1N | x | x | n | n | n | x | x | x
O=C1N(Cc2cccc(Cl)c2)C[C@@H]2C[C@@H](c3cccn3-c3nccs3)N3CCC[C@@]123 | x | x | n | n | n | 26 | n | n
c1ccc(N2CCN(c3nc4ccccc4[nH]3)CC2)nc1 | x | u | n | n | n | n | x | x
CS(=O)(=O)N1CC(C(=O)NC2CC2)Oc2ccc(Cl)cc21 (configuration not stated) | n | n | n | n | n | n | x | x
O=C(O)CC1(CC(=O)Nc2cc(C(F)(F)F)cc(C(F)(F)F)c2)CCCCC1 | x | x | n | n | n | x | x | x
Cc1cc(C)c(C#N)c(SCc2[nH]nc3c2C(c2ccc(F)cc2)C(C#N)=C(N)O3)n1 (configuration not stated) | n | n | n | n | x | 41.9 | 56.8 | 40.8
O=C(CCc1ccc(S(=O)(=O)NCc2ccccc2)cc1)NCc1ccc2c(c1)OCO2 | n | n | n | n | n | n | x | x
CC(C)CCNc1nc(-c2ccco2)c2c(c1C#N)CCCC2 | n | n | n | n | x | 22 | n | n
COc1ccc(-c2onc(C)c2-c2cnn(-c3ccccc3)c2)c(O)c1C | x | x | n | n | x | 31.2 | n | n
CCCCc1nc2sc3c(=O)[nH]cnc3c2c2c1CCCC2 | x | x | n | n | n | x | x | x
O=C(c1ccccn1)N(Cc1cccs1)C1(C(=O)NC2CCCCC2)CCCCC1 | x | n | n | n | n | 44 | n | n
CN(CC(O)COc1ccccc1F)C1CCCCC1 (configuration not stated) | x | n | n | n | n | n | x | x
